Screening results (PubChem)
EBI2 block = EBI2 (human) antagonism; actives 0.81% (n = 360,000); EBI2 beta-arrestin recruitment, luminescence, 7a,25-OHC stimulated; inhibition, % at 5 µM; P32249; AID 651636; in the data active = inhibition above about 38%;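 also: enzyme fragment complementation signal reports receptor beta-arrestin coupling in cells; 0% = agonist plus DMSO wells and 100% = wells without agonist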
CCR6 antag = blocks CCL20-driven beta-arrestin recruitment at human CCR6; P51684; CHO-K1 CCR6 PathHunter beta-arrestin, luminescence, CCL20-stimulated; inhibition, % at 20 µM; actives 0.49% (n = 340,000); AID 493098;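 active = compounds whose inhibition of the agonist-driven luminescence signal at 20 µM reaches about 50%, limit read from the data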;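 also: cells stimulated with CCL20 at 14 nM final; plate controls were DMSO with CCL20 for no effect and DMSO without agonist for full effect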
Target sequence (P51684 whole entry, looked up): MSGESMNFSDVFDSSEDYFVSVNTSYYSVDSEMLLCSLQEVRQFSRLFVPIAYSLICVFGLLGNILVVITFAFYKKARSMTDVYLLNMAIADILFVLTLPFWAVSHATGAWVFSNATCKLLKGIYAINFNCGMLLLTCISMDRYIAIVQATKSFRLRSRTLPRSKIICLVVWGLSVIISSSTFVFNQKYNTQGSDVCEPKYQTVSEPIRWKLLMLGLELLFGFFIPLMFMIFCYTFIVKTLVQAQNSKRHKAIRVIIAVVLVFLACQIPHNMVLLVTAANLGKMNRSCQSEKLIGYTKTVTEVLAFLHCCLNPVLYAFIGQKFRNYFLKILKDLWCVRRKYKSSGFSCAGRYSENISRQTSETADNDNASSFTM
APJ ag = agonists of human APJ apelin receptor | P35414 | CHO-K1 APJ PathHunter beta-arrestin, luminescence; 0% DMSO wells, 100% apelin | activation, % at 20 µM | actives 0.11% (n = 330,000) | AID 2520;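 active = activation more than six SD over the plate average, tested at 20 µM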;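 also: 0% = DMSO alone and 100% = apelin-13 at 10 nM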
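Material: engineered CHO-K1 APJ arrestin reporter cells; amount: 1000 CHO-K1 reporter cells seeded per well; incubation: compound stimulation 90 min at 25 °C, detection 60 min; signal: luminescent beta-gal fragment complementation, chemiluminescent substrate; read-out basis: APJ agonist activity; controls: DMSO-only wells as negative, 10 nM Apelin-13 as positive control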
m5-HT2A agonist = mouse HTR2A agonism via beta-arrestin recruitment | activation, % at 7.6 µM | CHO-K1 mHTR2A beta-arrestin complementation, luminescence; percent of 30 µM serotonin response | P35363 | actives 0.66% (n = 360,000);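 active = activation above a run cutoff, the mean activation of all tested compounds plus 3 SD, cut at about 14% in these data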;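 also: 0% = plate median of compound wells and 100% = 30 µM serotonin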
APJ antag = blocks the human apelin receptor APJ; P35414; CHO-K1 APJ beta-arrestin complementation, luminescence; inhibition, % at 20 µM; actives 0.32% (n = 330,000); AID 2521;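 active = inhibition above about 40% at 20 µM, limit read from the data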;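 also: cells challenged with 10 nM apelin-13 agonist together with compound; plate controls were apelin-13 plus DMSO wells for no effect and DMSO wells lacking apelin-13 for full effect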
CXCR6 block = inhibitors of human CXCR6 receptor | actives 0.36% (n = 360,000) | AID 602244 | inhibition, % at 20 µM | O00574 | CHO-K1 PathHunter CXCR6 beta-arrestin, luminescence; in the data active = inhibition above about 34%, passing the limit was not always enough;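 also: antagonist mode with CXCL16 agonist at 10 nM final; 0% = 10 nM CXCL16 with DMSO and 100% = unstimulated wells without agonist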
Target sequence (O00574 whole entry, looked up): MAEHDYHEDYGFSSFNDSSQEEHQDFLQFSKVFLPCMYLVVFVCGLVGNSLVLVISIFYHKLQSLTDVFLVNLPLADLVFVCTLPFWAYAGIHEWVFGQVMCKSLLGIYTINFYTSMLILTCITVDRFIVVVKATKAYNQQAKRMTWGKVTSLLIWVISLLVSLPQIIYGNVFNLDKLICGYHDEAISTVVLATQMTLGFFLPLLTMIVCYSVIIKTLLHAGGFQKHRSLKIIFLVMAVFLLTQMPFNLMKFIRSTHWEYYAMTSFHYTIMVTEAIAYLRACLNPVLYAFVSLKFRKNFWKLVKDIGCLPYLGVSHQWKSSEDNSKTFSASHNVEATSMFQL
CXCR6 confirm = CXCR6 antagonism confirmation, single concentration; shares compounds with CXCR6 block; CHO-K1 CXCR6 PathHunter beta-arrestin, luminescence; inhibition, % at 20 µM; actives 65% (n = 700);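 active = mean inhibition over four retests above 40%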;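 also: receptor stimulated with 10 nM CXCL16 agonist; beta-galactosidase fragment complementation upon beta-arrestin recruitment to receptor; plate controls were CXCL16 plus DMSO for no effect and DMSO without CXCL16 for full effect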
OPRM1 ag = counter-screen for mouse HTR2A agonists: human mu opioid receptor agonists; shares compounds with m5-HT2A agonist; U2OS OPRM1 beta-arrestin PathHunter, luminescence; DMSO 0%, DAMGO 9.3 µM 100%; activation, % at 9.3 µM; actives 5.3% (n = 2,300);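 active = mean activation above the mean of DMSO-only wells plus 3 SD, cut at about 0.5% in these data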
m5-HT2A ag conf = mouse HTR2A agonism confirmed. shares compounds with m5-HT2A agonist. CHO-K1 PathHunter beta-arrestin recruitment, luminescence; DMSO 0%, 30 µM serotonin 100%. activation, % at 7.6 µM. actives 19% (n = 2,300). AID 624381;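 active = mean activation across triplicates above the hit threshold derived in the original primary screen, cut at about 15% in these data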
EBI2 conf = EBI2 (human) antagonism, single concentration confirmation | shares compounds with EBI2 block | EBI2 beta-arrestin luminescence, 7a,25-OHC antagonism | inhibition, % at 5 µM | actives 29% (n = 2,400);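 active = inhibition of at least 50%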
EBI2 ag = EBI2 agonism counter-screen; shares compounds with EBI2 block; EBI2-expressing cells, agonist mode, luminescence, 60 min; 0% vehicle, 100% 7α,25-dihydroxycholesterol control; activation, % at 5 µM; 2,400 tested, under 10 active; AID 652000;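 active = activation of at least 50%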
bGal cs = counter-screen for EBI2 antagonists: E. coli beta-galactosidase inhibition; shares compounds with EBI2 block; purified beta-galactosidase, luminescent Galacton Star, 15 min; inhibition, % at 5 µM; actives 1% (n = 2,400);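 active = replicate-average signal at least 3 plate SD below neutral wells, shown as high inhibition, flagging enzyme-inhibiting false positives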;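 also: 0% = DMSO wells with enzyme and 100% = wells lacking enzyme; higher means stronger loss of beta-gal luminescence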
Active calls of the source: *; / = no result shown. Sampled rows, rich in hits. Any-hit rate of the full collection: about 2.1%.

SMILES	EBI2 block	CCR6 antag	APJ ag	m5-HT2A agonist	APJ antag	CXCR6 block	OPRM1 ag	m5-HT2A ag conf	others
O=C(Nc1ccccc1)c1ccc(Nc2c([N+](=O)[O-])cc([N+](=O)[O-])c3ccccc23)cc1	49*	84*	-10	4	75*	56*	/	/	CXCR6 confirm=67*;EBI2 conf=47;EBI2 ag=-1;bGal cs=23
CCC1=C(OC(=O)N(CC)CC)N2C(=O)OC(=NCC3CC3)[C@]2(Cc2ccccc2)[C@H]2C1=CC[C@H]1C(=O)N(CC)C(=O)[C@H]12	1	15	7	18*	26	11	0.9*	4
Cc1cc(C)c(S(=O)(=O)c2ccc(C(C)(C)C)cc2)c(Cl)n1	1	18	-3	2	15	-10	/	/
CC(C)CC(=O)Nc1nnc(SCC(=O)NCc2ccc3c(c2)OCO3)s1	-1	1	1	15*	2	4	-1	-3
CCCNC(=O)c1nnsc1S(=O)(=O)c1ccc(Cl)cc1	12	74*	-3	-3	23	65*	/	/	CXCR6 confirm=83*
CC(C)(C)OC(=O)NCCCCCc1nnc(SCc2c(F)cccc2Cl)o1	5	16	0	-3	-32	8	/	/
COc1cc(CCC(=O)N2CCN(S(=O)(=O)c3ccc(C)c(C)c3)CC2)cc(OC)c1OC	12	-9	0	-3	11	-2	/	/
O=[N+]([O-])c1ccc(OCC(O)CN2CCN(c3ccccc3F)CC2)cc1 (centres undefined)	0	2	-4	20*	11	0	-1	46*
O=C(NC(=O)N1CCN(c2cccc(Cl)c2)CC1)c1ccccc1	-7	-3	-2	15*	-3	0	0	4
CC(=O)c1nn(-c2ccccc2)cc1C(=O)c1ccc(Br)cc1	26	-11	-1	4	7	-3	/	/
Cc1c(C(=O)NCc2cccs2)sc(=O)n1Cc1ccc(S(=O)(=O)N(C)C)cc1	0	/	/	-4	/	6	/	/
CC(=O)N1C[C@H]2CON(C)[C@H]2C[C@H]1c1ccccc1Br	-9	8	/	18*	/	-3	-1	-4
CSc1ncccc1C(=O)NCC(c1cccs1)N1CCOCC1 (centres undefined)	-10	17	-3	-4	15	4	/	/
O=C(O)C1C2CCC(O2)C1C(=O)Nc1ccc(Br)cc1F (centres undefined)	-6	9	/	2	/	1	/	/
CC(=O)Nc1cc(-c2ccc(N(C)C)cc2)cn2c(-c3ccc(F)c(Cl)c3)cnc12	30	/	/	6	/	4	/	/
Cc1ccccc1-c1nc(NCC2CC2)nc2ccsc12	1	/	/	0	/	4	/	/
CSc1ccccc1C(=O)N1CCC(CCC(=O)NC2CC2)CC1	-10	-5	-4	15*	20	-8	-1	-4
COc1cc(CNC2CCCC2)cc(Cl)c1OCc1ccc(F)cc1	-28	1	10	18*	14	-5	0.8*	4
O=C(/C=C/c1cccc([N+](=O)[O-])c1)N1CCN(c2ccccn2)CC1	38	-5	2	-3	0	-4	/	/
COc1ccc(NC(=O)Nc2ccc3c(c2)C(=O)N([C@@H](C)CO)C[C@@H](C)[C@@H](CN(C)CC2CCCCC2)O3)cc1	3	8	-2	-3	17	14	/	/
O=C(CCC(=O)N/N=C/c1cc(Cl)cc(Cl)c1O)NCc1ccccc1	4	1	-2	0	-6	-1	/	/
COc1ccc(-c2c(C(=O)c3ccccc3)[nH]c(N)c2C(=O)c2ccc(Br)cc2)cc1OC	42*	/	/	-18	/	61*	/	/	CXCR6 confirm=65*;EBI2 conf=41;EBI2 ag=-2;bGal cs=0
Cc1cc(Cl)c(OCCCNCc2ccccc2)c(Br)c1	25	1	-1	20*	-20	-3	0	10
CC(C)(C)OC(=O)NCCc1nnc(SCc2c(Cl)cccc2Cl)o1	0	-7	0	15*	21	2	0	3
O=C(CC1SC(N2CCCC2)=NC1=O)Nc1ccc(C(=O)Nc2ncccc2O)cc1 (centres undefined)	-1	-3	-2	2	-19	-12	/	/
SMILES	EBI2 block	CCR6 antag	APJ ag	m5-HT2A agonist	APJ antag	CXCR6 block	OPRM1 ag	m5-HT2A ag conf	others
COc1cccc(Nc2ncnc3sc(C)cc23)c1	-2	6	-3	-2	-6	-4	/	/
CC(=O)N1CCN(Cc2nc3cc(Cl)ccc3c(=O)[nH]2)CC1	-6	7	-1	4	2	-7	/	/
Cc1cc(C)nc(N/N=C/C2=C(O)CC(c3ccc(F)cc3)CC2=O)n1 (centres undefined)	57*	78*	-13	-17	23	60*	/	/	CXCR6 confirm=26;EBI2 conf=67*;EBI2 ag=-5;bGal cs=-5
Cc1ccc(CCNC(=O)C2CCN(S(=O)(=O)c3ccc4c(c3)NC(=O)CO4)CC2)cc1	12	4	2	8	-7	-9	/	/
CCC[C@H]1CC(=O)C=C(c2ccsc2)ON1C(=O)OC(C)(C)C	5	5	/	-5	/	5	/	/
COc1cccc(CNC(=O)CN2C(=O)COc3ccc(S(=O)(=O)N4CCCCC4)cc32)c1	6	5	-6	16*	11	6	-1	-5
Cc1ccc(-c2nnc(N3CCN(C(=O)c4ccco4)CC3)c3ccccc23)cc1	-15	17	2	-5	2	9	/	/
CCN(C(=O)CSc1ccc2ccccc2c1)C1CCS(=O)(=O)C1 (centres undefined)	5	6	-4	16*	-9	-9	-1	0
COc1ccc(NC(=O)N2CCCC(C(=O)Nc3cccc(C)c3C)C2)cc1 (centres undefined)	19	9	-1	16*	-8	-4	0	-4
O=C(C[C@@H]1C/C=C\C[C@@H](Cc2ccc(F)cc2)C(=O)OC[C@H]2CCCN2C1=O)NCCO	-1	2	-4	0	5	-5	/	/
